Data: ChEMBL document CHEMBL1811752, “Synthesis and pharmacological characterization of bicyclic triple reuptake inhibitor 3-aryl octahydrocyclopenta[c]pyrrole analogues” (J Med Chem, 2011)
pIC50: −log10 of the molar value.

Legend:
[1] = biological target: Sodium-dependent serotonin transporter (Homo sapiens, UniProt P31645); experiment: Inhibition of serotonin reuptake at SERT expressed in HEK293 cells; type: cell-based
[2] = biological target: Sodium-dependent dopamine transporter (Homo sapiens, UniProt Q01959); experiment: Inhibition of dopamine reuptake at DAT expressed in CHO-K1 cells; type: cell-based
Sequence of Sodium-dependent dopamine transporter (Q01959 whole entry): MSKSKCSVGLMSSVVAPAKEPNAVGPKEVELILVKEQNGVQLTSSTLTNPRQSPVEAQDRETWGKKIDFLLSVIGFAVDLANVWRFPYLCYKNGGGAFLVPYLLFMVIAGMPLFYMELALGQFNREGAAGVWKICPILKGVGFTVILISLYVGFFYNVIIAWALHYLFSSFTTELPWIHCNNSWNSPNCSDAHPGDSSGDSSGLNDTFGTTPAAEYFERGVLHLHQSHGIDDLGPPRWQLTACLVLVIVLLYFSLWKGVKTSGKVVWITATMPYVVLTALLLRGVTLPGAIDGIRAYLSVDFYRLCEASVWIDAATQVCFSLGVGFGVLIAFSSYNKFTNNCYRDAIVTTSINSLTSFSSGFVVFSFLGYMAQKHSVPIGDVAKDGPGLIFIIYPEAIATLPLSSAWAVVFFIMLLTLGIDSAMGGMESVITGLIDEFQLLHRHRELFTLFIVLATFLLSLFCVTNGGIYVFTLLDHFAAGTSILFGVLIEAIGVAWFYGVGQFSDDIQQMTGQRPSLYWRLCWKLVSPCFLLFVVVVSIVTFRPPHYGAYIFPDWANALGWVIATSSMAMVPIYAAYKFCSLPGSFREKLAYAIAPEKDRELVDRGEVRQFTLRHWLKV

[3] = Half life in human liver microsomes at 3 uM by LC-MS/MS analysis; type: ADME, Microsome
Outline: (§1)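 Human or mouse liver microsomes (0.5 mg/mL) incubated with 3 μM compound at 37 °C. Reaction started with NADPH and stopped with methanol containing internal standard. Loss of compound followed over 45 min by LC-MS/MS. Peak area ratio to internal standard plotted against time and the slope of the line taken.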

[4] = Half life in mouse liver microsomes at 3 uM by LC-MS/MS analysis; type: ADME, Microsome; outline: as §1
[5] = biological target: Sodium-dependent noradrenaline transporter (Homo sapiens, UniProt P23975); experiment: Inhibition of norepinephrine reuptake at NET expressed in MDCK cells; type: cell-based
Sequence of Sodium-dependent noradrenaline transporter (P23975 whole entry): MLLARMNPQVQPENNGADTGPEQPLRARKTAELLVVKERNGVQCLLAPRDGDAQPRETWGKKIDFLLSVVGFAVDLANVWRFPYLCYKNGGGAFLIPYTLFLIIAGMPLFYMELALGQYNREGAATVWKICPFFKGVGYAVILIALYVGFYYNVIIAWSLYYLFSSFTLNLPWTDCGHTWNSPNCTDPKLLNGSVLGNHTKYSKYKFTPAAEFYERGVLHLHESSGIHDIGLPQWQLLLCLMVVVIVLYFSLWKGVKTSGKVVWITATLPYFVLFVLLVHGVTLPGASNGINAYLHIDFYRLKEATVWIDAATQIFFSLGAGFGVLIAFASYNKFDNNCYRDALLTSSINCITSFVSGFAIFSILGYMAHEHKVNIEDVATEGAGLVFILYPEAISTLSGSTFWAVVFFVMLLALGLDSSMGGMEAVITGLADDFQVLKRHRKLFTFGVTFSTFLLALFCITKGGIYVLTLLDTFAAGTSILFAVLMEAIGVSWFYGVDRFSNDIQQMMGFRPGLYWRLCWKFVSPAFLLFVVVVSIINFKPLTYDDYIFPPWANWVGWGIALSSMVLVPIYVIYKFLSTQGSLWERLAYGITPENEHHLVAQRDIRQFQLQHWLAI

[6] = biological target: Cytochrome P450 2D6 (Homo sapiens, UniProt P10635); experiment: Inhibition of CYP2D6 in human liver microsomes by LC-MS/MS analysis; type: ADME, Microsome
Sequence of Cytochrome P450 2D6 (P10635 whole entry, canonical isoform): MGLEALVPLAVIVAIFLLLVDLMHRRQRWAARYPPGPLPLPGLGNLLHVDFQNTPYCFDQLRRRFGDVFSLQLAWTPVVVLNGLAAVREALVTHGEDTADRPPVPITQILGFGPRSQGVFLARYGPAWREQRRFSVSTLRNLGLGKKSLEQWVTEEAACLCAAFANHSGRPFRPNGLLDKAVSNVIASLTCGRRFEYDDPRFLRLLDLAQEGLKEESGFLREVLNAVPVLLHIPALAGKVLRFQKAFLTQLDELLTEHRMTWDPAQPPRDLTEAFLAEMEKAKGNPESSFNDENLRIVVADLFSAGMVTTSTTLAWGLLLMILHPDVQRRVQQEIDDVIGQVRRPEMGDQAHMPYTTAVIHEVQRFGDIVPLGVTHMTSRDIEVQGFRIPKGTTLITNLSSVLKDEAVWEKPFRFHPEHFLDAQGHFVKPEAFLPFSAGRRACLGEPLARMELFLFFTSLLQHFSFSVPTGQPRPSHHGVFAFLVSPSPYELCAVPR
Outline: (§2)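 Human liver microsomes incubated with isoform-specific substrates and compound, typically 0.1–25 μM. Metabolite formation read by LC-MS/MS, […]. IC50 calculated from the decrease in metabolite formation relative to vehicle control.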

[7] = biological target: Cytochrome P450 3A4 (Homo sapiens, UniProt P08684); experiment: Inhibition of CYP3A4 in human liver microsomes by LC-MS/MS analysis; type: ADME, Microsome; outline: as §2
Sequence of Cytochrome P450 3A4 (P08684 whole entry): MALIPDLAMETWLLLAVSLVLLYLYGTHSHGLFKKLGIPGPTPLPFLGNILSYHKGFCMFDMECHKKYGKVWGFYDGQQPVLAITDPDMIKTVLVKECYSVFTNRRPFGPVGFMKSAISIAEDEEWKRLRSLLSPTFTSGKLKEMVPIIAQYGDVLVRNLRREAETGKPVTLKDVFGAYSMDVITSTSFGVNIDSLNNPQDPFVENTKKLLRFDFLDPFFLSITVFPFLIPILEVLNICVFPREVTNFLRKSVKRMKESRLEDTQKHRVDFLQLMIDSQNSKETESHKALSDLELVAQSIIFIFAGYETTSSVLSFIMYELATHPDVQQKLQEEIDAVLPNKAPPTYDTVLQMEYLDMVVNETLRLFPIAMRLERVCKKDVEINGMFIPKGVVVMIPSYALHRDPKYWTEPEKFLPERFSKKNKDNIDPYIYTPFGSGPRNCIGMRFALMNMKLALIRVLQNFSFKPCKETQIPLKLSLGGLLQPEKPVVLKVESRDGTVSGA

[8] = biological target: Cytochrome P450 2C9 (Homo sapiens, UniProt P11712); experiment: Inhibition of CYP2C9 in human liver microsomes by LC-MS/MS analysis; type: ADME, Microsome; outline: as §2
Sequence of Cytochrome P450 2C9 (P11712 whole entry): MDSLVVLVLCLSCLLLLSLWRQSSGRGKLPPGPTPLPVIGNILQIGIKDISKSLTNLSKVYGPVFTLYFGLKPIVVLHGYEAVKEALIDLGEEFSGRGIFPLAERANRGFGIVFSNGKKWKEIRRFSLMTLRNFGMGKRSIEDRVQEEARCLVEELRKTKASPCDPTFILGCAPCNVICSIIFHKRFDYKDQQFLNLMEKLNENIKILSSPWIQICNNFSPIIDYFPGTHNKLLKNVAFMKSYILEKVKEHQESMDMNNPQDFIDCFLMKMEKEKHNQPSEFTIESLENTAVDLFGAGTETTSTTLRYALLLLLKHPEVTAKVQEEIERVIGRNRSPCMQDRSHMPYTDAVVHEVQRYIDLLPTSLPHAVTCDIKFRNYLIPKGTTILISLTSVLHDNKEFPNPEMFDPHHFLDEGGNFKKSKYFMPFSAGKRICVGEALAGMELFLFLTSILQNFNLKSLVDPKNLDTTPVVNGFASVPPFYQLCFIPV

[9] = biological target: Voltage-gated inwardly rectifying potassium channel KCNH2 (Homo sapiens, UniProt Q12809); experiment: Inhibition of human ERG expressed in CHO cells by high throughput single cell planar patch clamp method; type: cell-based
Sequence of Voltage-gated inwardly rectifying potassium channel KCNH2 (Q12809 whole entry): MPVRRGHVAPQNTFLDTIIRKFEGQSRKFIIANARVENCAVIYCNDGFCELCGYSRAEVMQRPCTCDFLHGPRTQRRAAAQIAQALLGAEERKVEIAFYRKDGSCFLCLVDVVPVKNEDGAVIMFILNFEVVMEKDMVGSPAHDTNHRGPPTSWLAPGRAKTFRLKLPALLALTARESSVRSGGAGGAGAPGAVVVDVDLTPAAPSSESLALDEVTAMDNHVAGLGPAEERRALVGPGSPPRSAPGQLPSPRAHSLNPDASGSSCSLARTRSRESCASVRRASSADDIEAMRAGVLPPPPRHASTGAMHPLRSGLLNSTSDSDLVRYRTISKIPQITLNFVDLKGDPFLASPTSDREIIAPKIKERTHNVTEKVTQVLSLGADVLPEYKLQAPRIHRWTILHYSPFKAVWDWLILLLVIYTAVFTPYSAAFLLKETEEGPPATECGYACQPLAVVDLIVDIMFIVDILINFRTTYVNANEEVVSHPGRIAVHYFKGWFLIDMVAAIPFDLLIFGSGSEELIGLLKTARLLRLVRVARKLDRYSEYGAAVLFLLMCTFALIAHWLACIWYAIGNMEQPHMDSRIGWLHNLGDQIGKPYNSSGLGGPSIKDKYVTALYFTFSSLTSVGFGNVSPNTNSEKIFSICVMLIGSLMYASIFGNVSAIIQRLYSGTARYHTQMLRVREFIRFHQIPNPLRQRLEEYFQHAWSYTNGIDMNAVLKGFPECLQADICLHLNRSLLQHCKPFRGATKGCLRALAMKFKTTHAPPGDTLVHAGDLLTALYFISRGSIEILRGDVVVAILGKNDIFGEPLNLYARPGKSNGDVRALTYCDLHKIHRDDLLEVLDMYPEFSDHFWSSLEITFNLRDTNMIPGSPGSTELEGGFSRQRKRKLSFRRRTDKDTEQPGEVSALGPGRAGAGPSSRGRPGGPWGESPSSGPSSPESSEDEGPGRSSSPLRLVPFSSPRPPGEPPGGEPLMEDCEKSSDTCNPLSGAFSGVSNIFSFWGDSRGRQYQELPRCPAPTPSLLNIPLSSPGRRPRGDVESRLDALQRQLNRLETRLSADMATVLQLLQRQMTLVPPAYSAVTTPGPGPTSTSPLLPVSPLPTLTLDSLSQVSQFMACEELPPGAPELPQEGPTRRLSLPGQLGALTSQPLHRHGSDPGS

[10] = biological target: T1, CYP1A (Homo sapiens, UniProt P04798+P05177); experiment: Inhibition of CYP1A in human liver microsomes by LC-MS/MS analysis; type: ADME, Microsome; outline: as §2
T1 sequence (P04798 whole entry): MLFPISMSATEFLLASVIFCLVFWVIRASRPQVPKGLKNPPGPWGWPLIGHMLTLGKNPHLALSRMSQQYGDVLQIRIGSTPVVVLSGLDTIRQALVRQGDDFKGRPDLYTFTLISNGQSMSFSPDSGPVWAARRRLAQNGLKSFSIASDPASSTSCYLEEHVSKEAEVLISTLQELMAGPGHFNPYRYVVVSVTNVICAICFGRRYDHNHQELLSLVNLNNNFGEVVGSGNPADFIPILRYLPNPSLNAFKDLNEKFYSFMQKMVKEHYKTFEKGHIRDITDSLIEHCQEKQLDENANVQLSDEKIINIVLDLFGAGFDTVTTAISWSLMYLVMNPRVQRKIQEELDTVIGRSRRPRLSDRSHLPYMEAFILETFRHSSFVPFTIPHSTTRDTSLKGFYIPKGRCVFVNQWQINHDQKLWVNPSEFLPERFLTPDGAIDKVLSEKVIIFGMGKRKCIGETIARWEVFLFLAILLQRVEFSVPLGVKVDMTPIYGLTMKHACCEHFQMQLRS
T1 sequence (P05177 whole entry): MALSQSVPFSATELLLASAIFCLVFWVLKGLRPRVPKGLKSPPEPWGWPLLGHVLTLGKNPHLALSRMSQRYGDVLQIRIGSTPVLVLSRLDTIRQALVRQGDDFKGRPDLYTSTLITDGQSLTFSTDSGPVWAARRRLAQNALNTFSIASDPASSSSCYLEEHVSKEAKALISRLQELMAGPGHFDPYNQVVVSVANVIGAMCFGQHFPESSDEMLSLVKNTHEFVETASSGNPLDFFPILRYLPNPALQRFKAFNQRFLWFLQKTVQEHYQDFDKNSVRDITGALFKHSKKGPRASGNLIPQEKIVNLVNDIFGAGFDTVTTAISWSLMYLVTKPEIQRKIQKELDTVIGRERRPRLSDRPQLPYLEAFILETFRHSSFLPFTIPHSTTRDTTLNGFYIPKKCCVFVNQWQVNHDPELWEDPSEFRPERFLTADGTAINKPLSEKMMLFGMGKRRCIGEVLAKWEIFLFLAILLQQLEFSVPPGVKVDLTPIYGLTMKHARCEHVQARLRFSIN

[11] = biological target: Cytochrome P450 2C19 (Homo sapiens, UniProt P33261); experiment: Inhibition of CYP2C19 in human liver microsomes by LC-MS/MS analysis; type: ADME, Microsome; outline: as §2
Sequence of Cytochrome P450 2C19 (P33261 whole entry): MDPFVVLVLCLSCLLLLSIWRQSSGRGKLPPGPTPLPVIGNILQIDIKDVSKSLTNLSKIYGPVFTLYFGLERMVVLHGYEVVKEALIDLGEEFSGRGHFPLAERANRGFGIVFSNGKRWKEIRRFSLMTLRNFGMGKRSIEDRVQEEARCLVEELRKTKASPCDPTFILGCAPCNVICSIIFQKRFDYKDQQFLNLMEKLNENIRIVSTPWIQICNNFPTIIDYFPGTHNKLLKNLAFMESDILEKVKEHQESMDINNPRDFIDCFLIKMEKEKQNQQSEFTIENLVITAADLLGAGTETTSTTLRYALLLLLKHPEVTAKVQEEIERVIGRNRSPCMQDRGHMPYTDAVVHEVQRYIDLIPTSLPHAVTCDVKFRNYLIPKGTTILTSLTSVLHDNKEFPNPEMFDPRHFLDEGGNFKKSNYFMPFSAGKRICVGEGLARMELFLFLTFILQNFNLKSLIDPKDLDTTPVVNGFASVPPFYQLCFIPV

Sequence of Sodium-dependent serotonin transporter (P31645 whole entry): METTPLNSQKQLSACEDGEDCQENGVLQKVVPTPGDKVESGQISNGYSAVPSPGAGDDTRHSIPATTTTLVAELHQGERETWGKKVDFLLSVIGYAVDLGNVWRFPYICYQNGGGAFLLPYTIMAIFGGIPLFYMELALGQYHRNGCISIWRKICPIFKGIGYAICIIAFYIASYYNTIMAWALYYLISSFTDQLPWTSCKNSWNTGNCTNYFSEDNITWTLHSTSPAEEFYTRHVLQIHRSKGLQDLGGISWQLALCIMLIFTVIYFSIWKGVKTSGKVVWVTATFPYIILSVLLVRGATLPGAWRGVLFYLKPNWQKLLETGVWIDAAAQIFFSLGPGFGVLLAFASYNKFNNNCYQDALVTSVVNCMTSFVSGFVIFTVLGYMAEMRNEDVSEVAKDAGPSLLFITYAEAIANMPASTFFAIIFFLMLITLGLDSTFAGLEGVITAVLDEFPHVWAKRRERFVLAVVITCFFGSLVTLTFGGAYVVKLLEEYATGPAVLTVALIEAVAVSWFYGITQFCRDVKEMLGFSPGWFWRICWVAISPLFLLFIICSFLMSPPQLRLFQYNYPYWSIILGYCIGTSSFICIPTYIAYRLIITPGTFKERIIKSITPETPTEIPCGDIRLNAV

| Compound | pIC50 [1] | pIC50 [2] | half-life at 3 µM [3] | half-life at 3 µM [4] | pIC50 [5] | pIC50 [6] | pIC50 [7] | pIC50 [8] | pIC50 [9] | pIC50 [10] | pIC50 [11] |
| --- | --- | --- | --- | --- | --- | --- | --- | --- | --- | --- | --- |
| CN1C[C@H]2CCC[C@@]2(c2ccc3ccccc3c2)C1 | 7.84 | 7.54 | 19 min | 18 min | 6.72 | 4.89 | – | – | – | – | – |
| Clc1ccc([C@@]23CCC[C@@H]2CNC3)cc1Cl | 7.31 | 6.91 | 262 min | 91 min | 6.97 | 5.16 | < 5.30 | < 4.60 | 5.28 | 4.73 | 4.92 |
| CN1C[C@@H]2CCC[C@]2(c2ccc(Cl)c(Cl)c2)C1 (single isomer, unassigned) | 7.08 | 7.32 | 28 min | 27 min | 7.02 | 5.36 | 4.90 | 5.01 | – | 5.83 | 5.65 |
| c1ccc2cc([C@]34CCC[C@H]3CNC4)ccc2c1 | 7.87 | 7.47 | 25 min | 26 min | 7.85 | 5.03 | 5.58 | < 4.60 | – | 5.38 | < 4.60 |
| COc1cccc([C@]23CCCC[C@H]2CN(C)C3)c1 (racemic) | 6.83 | 5.47 | – | – | 5.61 | – | – | – | – | – | – |
| CN1C[C@@H]2CCC[C@]2(c2cc(Cl)cc(Cl)c2)C1 (racemic) | 6.48 | 5.01 | – | – | 5.37 | – | – | – | – | – | – |
| CN1C[C@@H]2CCCC[C@]2(c2ccc3ccccc3c2)C1 | 8.16 | 6.51 | 46 min | 18 min | 6.14 | 6.25 | – | – | – | – | – |
| CCN1C[C@H]2CCCC[C@@]2(c2ccc(Cl)c(Cl)c2)C1 | 7.34 | 7.60 | 68 min | 52 min | 7.57 | 6.60 | < 5.30 | < 5.30 | 5.33 | < 4.60 | 4.75 |
| CN1C[C@@H]2CCCC[C@]2(c2ccc(F)c(F)c2)C1 (racemic) | 5.91 | 6.38 | – | – | 5.63 | – | – | – | – | – | – |
| Clc1ccc([C@]23CCCC[C@H]2CNC3)cc1Cl | 7.01 | 6.34 | > 300 min | > 300 min | 6.75 | 5.58 | 5.08 | < 4.60 | 5.19 | 5.10 | < 4.60 |
| COc1ccc([C@]23CCC[C@H]2CN(C)C3)cc1 (racemic) | 8.35 | < 5.00 | – | – | < 5.00 | – | – | – | – | – | – |
| COc1ccc([C@]23CCCC[C@H]2CN(C)C3)cc1OC (racemic) | 7.46 | 5.01 | – | – | 5.23 | – | – | – | – | – | – |
| CCN1C[C@@H]2CCCC[C@]2(c2ccc(Cl)c(Cl)c2)C1 (single isomer, unassigned) | 7.16 | 8.00 | 55 min | 33 min | 7.42 | 5.53 | < 5.30 | < 5.30 | 5.36 | 5.37 | < 4.60 |
| CN1C[C@H]2CCCC[C@@]2(c2cccc3ccccc23)C1 | 7.48 | 5.61 | – | – | 6.69 | – | – | – | – | – | – |
| CN1C[C@@H]2CCC[C@]2(c2ccc3ccccc3c2)C1 | 8.64 | 6.74 | 36 min | 18 min | 6.68 | 5.58 | – | – | – | – | – |
| CN1C[C@@H]2CCCC[C@]2(c2ccccc2)C1 (racemic) | 6.14 | 5.80 | – | – | 6.25 | – | – | – | – | – | – |
| CN1C[C@@H]2CCCC[C@]2(c2ccc(Cl)c(Cl)c2)C1 | 6.97 | 7.85 | 62 min | 35 min | 6.85 | 5.10 | 5.28 | < 4.60 | 5.63 | 5.52 | < 4.60 |
| c1ccc2cc([C@@]34CCC[C@@H]3CNC4)ccc2c1 | 6.92 | 7.52 | 28 min | 56 min | 7.22 | 4.97 | 4.97 | 4.84 | – | 6.15 | 5.14 |

| Compound | pIC50 [1] | pIC50 [2] | half-life at 3 µM [3] | half-life at 3 µM [4] | pIC50 [5] | pIC50 [6] | pIC50 [7] | pIC50 [8] | pIC50 [9] | pIC50 [10] | pIC50 [11] |
| --- | --- | --- | --- | --- | --- | --- | --- | --- | --- | --- | --- |
| CN1C[C@H]2CCCC[C@@]2(Cc2ccc(Cl)c(Cl)c2)C1 (stereo in doubt) | 8.26 | 6.32 | 121 min | 25 min | 5.42 | > 7.30 | – | – | – | – | – |
| Clc1ccc(C[C@@]23CCCC[C@@H]2CNC3)cc1Cl | 7.31 | 6.80 | > 300 min | > 300 min | 5.53 | > 7.30 | – | – | – | – | – |
| Clc1ccc([C@]23CCCC[C@@H]2CNC3)cc1Cl (racemic; 19b) | 5.72 | 6.34 | – | – | 5.67 | – | – | – | – | – | – |
| CN1C[C@@H]2CCCC[C@]2(c2ccc3ccccc3c2)C1 (racemic) | 8.32 | 7.69 | – | – | 6.27 | – | – | – | – | – | – |
| Clc1ccc([C@]23CCCC[C@H]2CNC3)cc1Cl (racemic) | 6.94 | 6.69 | – | – | 6.95 | – | – | – | – | – | – |
| CN1C[C@@H]2CCC[C@]2(c2ccc(Cl)c(Cl)c2)C1 (racemic) | 8.05 | 7.17 | – | – | 7.62 | – | – | – | – | – | – |
| CN1C[C@@H]2CCCC[C@]2(c2cccc3ccccc23)C1 (racemic) | 6.79 | 5.88 | – | – | 6.38 | – | – | – | – | – | – |
| CN1C[C@@H]2CCCC[C@]2(c2cccc3ccccc23)C1 | 6.01 | 5.48 | – | – | < 5.00 | – | – | – | – | – | – |
| COc1cccc([C@]23CCC[C@H]2CN(C)C3)c1 (racemic) | 6.16 | < 5.00 | – | – | < 5.00 | – | – | – | – | – | – |
| COc1ccc([C@]23CCCC[C@H]2CN(C)C3)cc1 (racemic) | 6.89 | 6.00 | – | – | 4.85 | – | – | – | – | – | – |
| CN1C[C@@H]2CCC[C@]2(c2ccc3ccccc3c2)C1 (racemic) | 8.45 | 7.00 | – | – | 6.33 | – | – | – | – | – | – |
| Clc1ccc(C[C@]23CCCC[C@H]2CNC3)cc1Cl | 6.18 | 6.30 | – | – | 5.27 | – | – | – | – | – | – |
| CN1C[C@H]2CCCC[C@@]2(c2ccc3ccccc3c2)C1 | 7.90 | 7.21 | 17 min | 7 min | 6.27 | 4.87 | – | – | – | – | – |
| CN1C[C@@H]2CCC[C@]2(c2ccc(F)c(F)c2)C1 (racemic) | 5.96 | 5.55 | – | – | 5.19 | – | – | – | – | – | – |
| CN1C[C@@H]2CCCC[C@]2(c2ccc(Cl)cc2Cl)C1 (racemic) | 6.46 | 5.89 | – | – | 6.04 | – | – | – | – | – | – |
| Clc1ccc([C@]23CCCC[C@@H]2CNC3)cc1Cl (racemic; 19a) | 5.74 | 5.99 | – | – | 5.22 | – | – | – | – | – | – |
| CN1C[C@@H]2CCCC[C@]2(Cc2ccc(Cl)c(Cl)c2)C1 (stereo in doubt) | 6.47 | 6.31 | – | – | 5.35 | – | – | – | – | – | – |
